Reference: ChEMBL document CHEMBL1126160, “Synthesis and structure-activity relationships of 7-diazabicycloalkylquinolones, including danofloxacin, a new quinolone antibacterial agent for veterinary medicine” (J Med Chem, 1992)
Values after ≈ are worked out from the molar mass of the structure shown.

Tested on: Bordetella bronchiseptica
Experiment: In vitro antibacterial activity against aerobically grown Bordetella bronchiseptica (73A009)
Format: functional
Conditions: not given
Summary of the method: (§1)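 Agar dilution MICs. Aerobic strains were tested on brain heart infusion agar and incubated aerobically at 37 °C for 18–20 h.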

Point of comparison: `CCn1cc(C(=O)O)c(=O)c2cc(F)c(N3C[C@@H]4C[C@H]3CN4C)cc21`, MIC 1.56 µg/mL (≈ 4.52 µM). Against it:
- CCn1cc(C(=O)O)c(=O)c2cc(F)c(N3CC[C@H]4CCC(C3)N4C)cc21 — higher, > 1.56 µg/mL
- O=C(O)c1cn(C2CC2)c2cc(N3C[C@@H]4C[C@H]3CN4)c(F)cc2c1=O — higher, > 1.56 µg/mL

Tested on: Clostridium perfringens
Experiment: microbe, parasite or virus in culture
Format: functional
Conditions: not given

Point of comparison: `CCn1cc(C(=O)O)c(=O)c2cc(F)c(N3C[C@@H]4C[C@H]3CN4C)cc21`, MIC 0.2 µg/mL (≈ 0.579 µM). Against it:
- CCn1cc(C(=O)O)c(=O)c2cc(F)c(N3CC[C@H]4CCC(C3)N4C)cc21 — 7.8-fold higher, 1.56 µg/mL (≈ 4.18 µM)
- O=C(O)c1cn(C2CC2)c2cc(N3C[C@@H]4C[C@H]3CN4)c(F)cc2c1=O — 2-fold lower, 0.1 µg/mL (≈ 0.291 µM)

Tested on: Actinobacillus pleuropneumoniae
Experiment: In vitro antibacterial activity against anaerobically grown Actinobacillus pleuropneumoniae ([…])
Format: functional
Conditions: not given
Summary of the method: (§2)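 Agar dilution MICs. Anaerobic strains were tested on tryptose agar with 5% bovine blood and incubated 48 h at 39 °C in an anaerobe chamber under N2/CO2/H2 (80:10:10).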

Point of comparison: `CCn1cc(C(=O)O)c(=O)c2cc(F)c(N3C[C@@H]4C[C@H]3CN4C)cc21`, MIC 0.78 µg/mL (≈ 2.26 µM). Against it:
- CCn1cc(C(=O)O)c(=O)c2cc(F)c(N3CC[C@H]4CCC(C3)N4C)cc21 — the same, 0.78 µg/mL (≈ 2.09 µM)
- O=C(O)c1cn(C2CC2)c2cc(N3C[C@@H]4C[C@H]3CN4)c(F)cc2c1=O — 7.8-fold lower, 0.1 µg/mL (≈ 0.291 µM)

Tested on: Pasteurella multocida
Experiment: In vivo protective dose was evaluated Pasteurella multocida (59A006) in mouse(sc)
Format: functional
Conditions: read-out: PD50
Summary of the method: (§3)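 Female CF-1 mice (15 g), groups of 10, challenged ip with 0.5 mL bacterial suspension (P. multocida 59A006 or E. coli 51A266 at 3.0 × 10^8 cfu/mL; S. choleraesuis 58B010 at 8.5 × 10^2 cfu/mL). Drug given sc or po at 30 min, 4 h and 24 h after challenge; survival recorded at 96 h; PD50 by probit analysis.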

For `CCn1cc(C(=O)O)c(=O)c2cc(F)c(N3CC[C@H]4CCC(C3)N4C)cc21`, the ED50 was 1.03 mg/kg.

Tested on: Escherichia coli
Experiment: In vivo protective dose was evaluated against Escherichia coli (51A266) in mouse(sc)
Format: functional
Conditions: read-out: PD50
Summary of the method: as §3

Point of comparison: `O=C(O)c1cn(C2CC2)c2cc(N3C[C@@H]4C[C@H]3CN4)c(F)cc2c1=O`, ED50 0.92 mg/kg. Against it:
- CCn1cc(C(=O)O)c(=O)c2cc(F)c(N3C[C@@H]4C[C@H]3CN4C)cc21 — 1.6-fold higher, 1.45 mg/kg

Tested on: Pasteurella multocida
Experiment: In vitro antibacterial activity against aerobically grown Pasteurella multocida (59A006)
Format: functional
Conditions: not given
Summary of the method: as §1

Point of comparison: `CCn1cc(C(=O)O)c(=O)c2cc(F)c(N3CC[C@H]4CCC(C3)N4C)cc21`, MIC 0.39 µg/mL (≈ 1.04 µM). Against it:
- O=C(O)c1cn(C2CC2)c2cc(N3C[C@@H]4C[C@H]3CN4)c(F)cc2c1=O — 1.9-fold lower, 0.2 µg/mL (≈ 0.582 µM)

Tested on: Escherichia coli
Experiment: Escherichia coli DNA cleavage endpoint value which is the minimum amount required (in micro g/mL) to induce detectable cleavage of supercoiled pBR322 substrate to linear form (gyrase)
Format: functional
Conditions: read-out: MIC
Summary of the method: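 DNA gyrase A and B subunits were purified from E. coli overproducers. About 2 units of holoenzyme were incubated with pBR322 in Tris-HCl pH 7.5 containing MgCl2, spermidine, DTT, 0.2 mM ATP, BSA and tRNA. Drug was added as 2-fold serial dilutions, and reactions ran for 60 min at 25 °C. Reactions were stopped with SDS and proteinase K, then run on agarose and stained with ethidium. The endpoint was the lowest concentration giving detectable linear DNA.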

Point of comparison: `CCn1cc(C(=O)O)c(=O)c2cc(F)c(N3C[C@@H]4C[C@H]3CN4C)cc21`, minimum concentration inducing gyrase-mediated DNA cleavage 3.12 µg/mL. Against it:
- CCn1cc(C(=O)O)c(=O)c2cc(F)c(N3CC[C@H]4CCC(C3)N4C)cc21 — 2-fold lower, 1.56 µg/mL
- O=C(O)c1cn(C2CC2)c2cc(N3C[C@@H]4C[C@H]3CN4)c(F)cc2c1=O — 8-fold lower, 0.39 µg/mL

Tested on: Salmonella enterica
Experiment: In vitro antibacterial activity against Aerobically grown Salmonella choleraesuis (58B015)
Format: functional
Conditions: not given

Molecule `CCn1cc(C(=O)O)c(=O)c2cc(F)c(N3C[C@@H]4C[C@H]3CN4C)cc21` has an MIC of 0.39 µg/mL (≈ 1.13 µM).

Tested on: Pasteurella multocida
Experiment: In vitro antibacterial activity against Aerobically grown Pasteurella multocida (59A006)
Format: functional
Conditions: not given
Summary of the method: as §1

Work on `CCn1cc(C(=O)O)c(=O)c2cc(F)c(N3C[C@@H]4C[C@H]3CN4C)cc21` yielded an MIC of 0.1 µg/mL (≈ 0.29 µM).

Tested on: Salmonella enterica
Experiment: In vitro antibacterial activity against aerobically grown Salmonella choleraesuis (58B015)
Format: functional
Conditions: not given

Point of comparison: `O=C(O)c1cn(C2CC2)c2cc(N3C[C@@H]4C[C@H]3CN4)c(F)cc2c1=O`, MIC 0.05 µg/mL (≈ 0.146 µM). Against it:
- CCn1cc(C(=O)O)c(=O)c2cc(F)c(N3CC[C@H]4CCC(C3)N4C)cc21 — higher, > 1.56 µg/mL

Tested on: Pasteurella multocida
Experiment: In vivo protective dose was evaluated against Pasteurella multocida (59A006) in mouse(sc)
Format: functional
Conditions: read-out: PD50
Summary of the method: as §3

Point of comparison: `O=C(O)c1cn(C2CC2)c2cc(N3C[C@@H]4C[C@H]3CN4)c(F)cc2c1=O`, ED50 0.2 mg/kg. Against it:
- CCn1cc(C(=O)O)c(=O)c2cc(F)c(N3C[C@@H]4C[C@H]3CN4C)cc21 — 6.8-fold higher, 1.35 mg/kg

Tested on: not listed separately
Experiment: In vitro evaluation for antibacterial activity against anaerobically grown Treponema hyodysenteriae (94A007)
Format: functional
Conditions: Brachyspira hyodysenteriae

Point of comparison: `CCn1cc(C(=O)O)c(=O)c2cc(F)c(N3C[C@@H]4C[C@H]3CN4C)cc21`, MIC 1.56 µg/mL (≈ 4.52 µM). Against it:
- CCn1cc(C(=O)O)c(=O)c2cc(F)c(N3CC[C@H]4CCC(C3)N4C)cc21 — higher, > 3.13 µg/mL
- O=C(O)c1cn(C2CC2)c2cc(N3C[C@@H]4C[C@H]3CN4)c(F)cc2c1=O — the same, 1.56 µg/mL (≈ 4.54 µM)

Tested on: Trueperella pyogenes
Experiment: In vitro antibacterial activity against anaerobically grown Actinomyces pyogenes (14D002)
Format: functional
Conditions: not given
Summary of the method: as §2

Point of comparison: `O=C(O)c1cn(C2CC2)c2cc(N3C[C@@H]4C[C@H]3CN4)c(F)cc2c1=O`, MIC 3.13 µg/mL (≈ 9.12 µM). Against it:
- CCn1cc(C(=O)O)c(=O)c2cc(F)c(N3CC[C@H]4CCC(C3)N4C)cc21 — higher, > 3.13 µg/mL
- CCn1cc(C(=O)O)c(=O)c2cc(F)c(N3C[C@@H]4C[C@H]3CN4C)cc21 — higher, > 3.13 µg/mL

Tested on: Escherichia coli
Experiment: In vitro antibacterial activity against aerobically grown Escherichia coli (51A538)
Format: functional
Conditions: not given
Summary of the method: as §1

Point of comparison: `CCn1cc(C(=O)O)c(=O)c2cc(F)c(N3C[C@@H]4C[C@H]3CN4C)cc21`, MIC 0.2 µg/mL (≈ 0.579 µM). Against it:
- CCn1cc(C(=O)O)c(=O)c2cc(F)c(N3CC[C@H]4CCC(C3)N4C)cc21 — higher, > 1.56 µg/mL
- O=C(O)c1cn(C2CC2)c2cc(N3C[C@@H]4C[C@H]3CN4)c(F)cc2c1=O — 2-fold lower, 0.1 µg/mL (≈ 0.291 µM)

Tested on: Staphylococcus aureus
Experiment: In vitro antibacterial activity against aerobically grown Staphylococcus aureus (54B004)
Format: functional
Conditions: not given
Summary of the method: as §1

Point of comparison: `CCn1cc(C(=O)O)c(=O)c2cc(F)c(N3CC[C@H]4CCC(C3)N4C)cc21`, MIC 1.56 µg/mL (≈ 4.18 µM). Against it:
- CCn1cc(C(=O)O)c(=O)c2cc(F)c(N3C[C@@H]4C[C@H]3CN4C)cc21 — 4-fold lower, 0.39 µg/mL (≈ 1.13 µM)
- O=C(O)c1cn(C2CC2)c2cc(N3C[C@@H]4C[C@H]3CN4)c(F)cc2c1=O — the same, 1.56 µg/mL (≈ 4.54 µM)

Tested on: not listed separately
Experiment: In vitro antibacterial activity against Aerobically grown Pasteurella haemolytica (59B018)
Format: functional
Conditions: Mannheimia haemolytica
Summary of the method: as §1

Point of comparison: `CCn1cc(C(=O)O)c(=O)c2cc(F)c(N3C[C@@H]4C[C@H]3CN4C)cc21`, MIC 0.39 µg/mL (≈ 1.13 µM). Against it:
- CCn1cc(C(=O)O)c(=O)c2cc(F)c(N3CC[C@H]4CCC(C3)N4C)cc21 — 4-fold higher, 1.56 µg/mL (≈ 4.18 µM)
- O=C(O)c1cn(C2CC2)c2cc(N3C[C@@H]4C[C@H]3CN4)c(F)cc2c1=O — 1.9-fold lower, 0.2 µg/mL (≈ 0.582 µM)

Tested on: not listed separately
Experiment: Compound was evaluated for aqueous solubility at pH 7.2
Conditions: buffer

`O=C(O)c1cn(C2CC2)c2cc(N3C[C@@H]4C[C@H]3CN4)c(F)cc2c1=O` gave a solubility of 77 µg/mL (≈ 224 µM).

Tested on: Phocaeicola vulgatus
Experiment: In vitro antibacterial activity against anaerobically grown Bacteroides vulgatus (78D029)
Format: functional
Conditions: not given
Summary of the method: as §2

`CCn1cc(C(=O)O)c(=O)c2cc(F)c(N3CC[C@H]4CCC(C3)N4C)cc21` and `CCn1cc(C(=O)O)c(=O)c2cc(F)c(N3C[C@@H]4C[C@H]3CN4C)cc21` cannot be ordered by MIC: > 3.13 µg/mL for the first, > 3.13 µg/mL for the second.

With `O=C(O)c1cn(C2CC2)c2cc(N3C[C@@H]4C[C@H]3CN4)c(F)cc2c1=O` the MIC was > 3.13 µg/mL.
